Reference: ChEMBL document CHEMBL1255226 (J Med Chem, 2010)
Each block holds one molecule with its values, some of them ahead of it. The source made the active and inactive calls. The calls are words filed in the database; no cut-off is given here.

Tests used:
[1] = target: Serine/threonine-protein kinase mTOR (Mus musculus, UniProt Q9JLN9); assay: Inhibition of mTOR in p53-deficient MEF assessed as phosphorylation of S6K1 at Thr389 by immunoblotting
[2] = Mean retention time in C57BL/6 mouse at 10 mg/kg, po; assay type: ADME, organism-based; set-up: dose 10 mg/kg, route oral; settings: in vivo
[3] = Cmax in Swiss albino mouse at 10 mg, ip; assay type: ADME, organism-based; set-up: dose 10 mg, route intraperitoneal; settings: in vivo
[4] = Tmax in Swiss albino mouse at 10 mg, ip; assay type: ADME, organism-based; settings: in vivo
[5] = AUC in Swiss albino mouse at 10 mg, ip; assay type: ADME, organism-based; settings: plasma
Mus musculus [6] = assay: In vivo inhibition of mTOR complex 1 in C57BL/6 mouse lung assessed as reduction of S6 phosphorylation at S235/236 at 20 mg/kg, ip after up to 6 hrs by Western blotting; assay type: functional, organism-based; set-up: dose 20 mg/kg
Outline: (§1)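 They received a single IP dose of 20 mg/kg (NMP stock diluted 1:4 with 50% PEG400) for 2, 6 or 10 h; vehicle controls were dosed for 10 h. Mice were re-fed 1 h before sacrifice. Liver and lung were sonicated in HEPES pH 7.4 lysis buffer with phosphatase and protease inhibitors. Lysates were Bradford-normalized and immunoblotted for Akt S473 and S6 S235/236.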

Mus musculus [7] = assay: In vivo inhibition of mTOR complex 1 in C57BL/6 mouse liver assessed as reduction of S6 phosphorylation at S235/236 at 20 mg/kg, ip after up to 10 hrs by Western blotting; assay type: functional, organism-based; set-up: dose 20 mg/kg; outline: as §1
[8] = target: Phosphatidylinositol 4-kinase alpha (Homo sapiens, UniProt P42356); assay: Inhibition of PI4Kalpha
Chain of Phosphatidylinositol 4-kinase alpha (P42356 whole entry): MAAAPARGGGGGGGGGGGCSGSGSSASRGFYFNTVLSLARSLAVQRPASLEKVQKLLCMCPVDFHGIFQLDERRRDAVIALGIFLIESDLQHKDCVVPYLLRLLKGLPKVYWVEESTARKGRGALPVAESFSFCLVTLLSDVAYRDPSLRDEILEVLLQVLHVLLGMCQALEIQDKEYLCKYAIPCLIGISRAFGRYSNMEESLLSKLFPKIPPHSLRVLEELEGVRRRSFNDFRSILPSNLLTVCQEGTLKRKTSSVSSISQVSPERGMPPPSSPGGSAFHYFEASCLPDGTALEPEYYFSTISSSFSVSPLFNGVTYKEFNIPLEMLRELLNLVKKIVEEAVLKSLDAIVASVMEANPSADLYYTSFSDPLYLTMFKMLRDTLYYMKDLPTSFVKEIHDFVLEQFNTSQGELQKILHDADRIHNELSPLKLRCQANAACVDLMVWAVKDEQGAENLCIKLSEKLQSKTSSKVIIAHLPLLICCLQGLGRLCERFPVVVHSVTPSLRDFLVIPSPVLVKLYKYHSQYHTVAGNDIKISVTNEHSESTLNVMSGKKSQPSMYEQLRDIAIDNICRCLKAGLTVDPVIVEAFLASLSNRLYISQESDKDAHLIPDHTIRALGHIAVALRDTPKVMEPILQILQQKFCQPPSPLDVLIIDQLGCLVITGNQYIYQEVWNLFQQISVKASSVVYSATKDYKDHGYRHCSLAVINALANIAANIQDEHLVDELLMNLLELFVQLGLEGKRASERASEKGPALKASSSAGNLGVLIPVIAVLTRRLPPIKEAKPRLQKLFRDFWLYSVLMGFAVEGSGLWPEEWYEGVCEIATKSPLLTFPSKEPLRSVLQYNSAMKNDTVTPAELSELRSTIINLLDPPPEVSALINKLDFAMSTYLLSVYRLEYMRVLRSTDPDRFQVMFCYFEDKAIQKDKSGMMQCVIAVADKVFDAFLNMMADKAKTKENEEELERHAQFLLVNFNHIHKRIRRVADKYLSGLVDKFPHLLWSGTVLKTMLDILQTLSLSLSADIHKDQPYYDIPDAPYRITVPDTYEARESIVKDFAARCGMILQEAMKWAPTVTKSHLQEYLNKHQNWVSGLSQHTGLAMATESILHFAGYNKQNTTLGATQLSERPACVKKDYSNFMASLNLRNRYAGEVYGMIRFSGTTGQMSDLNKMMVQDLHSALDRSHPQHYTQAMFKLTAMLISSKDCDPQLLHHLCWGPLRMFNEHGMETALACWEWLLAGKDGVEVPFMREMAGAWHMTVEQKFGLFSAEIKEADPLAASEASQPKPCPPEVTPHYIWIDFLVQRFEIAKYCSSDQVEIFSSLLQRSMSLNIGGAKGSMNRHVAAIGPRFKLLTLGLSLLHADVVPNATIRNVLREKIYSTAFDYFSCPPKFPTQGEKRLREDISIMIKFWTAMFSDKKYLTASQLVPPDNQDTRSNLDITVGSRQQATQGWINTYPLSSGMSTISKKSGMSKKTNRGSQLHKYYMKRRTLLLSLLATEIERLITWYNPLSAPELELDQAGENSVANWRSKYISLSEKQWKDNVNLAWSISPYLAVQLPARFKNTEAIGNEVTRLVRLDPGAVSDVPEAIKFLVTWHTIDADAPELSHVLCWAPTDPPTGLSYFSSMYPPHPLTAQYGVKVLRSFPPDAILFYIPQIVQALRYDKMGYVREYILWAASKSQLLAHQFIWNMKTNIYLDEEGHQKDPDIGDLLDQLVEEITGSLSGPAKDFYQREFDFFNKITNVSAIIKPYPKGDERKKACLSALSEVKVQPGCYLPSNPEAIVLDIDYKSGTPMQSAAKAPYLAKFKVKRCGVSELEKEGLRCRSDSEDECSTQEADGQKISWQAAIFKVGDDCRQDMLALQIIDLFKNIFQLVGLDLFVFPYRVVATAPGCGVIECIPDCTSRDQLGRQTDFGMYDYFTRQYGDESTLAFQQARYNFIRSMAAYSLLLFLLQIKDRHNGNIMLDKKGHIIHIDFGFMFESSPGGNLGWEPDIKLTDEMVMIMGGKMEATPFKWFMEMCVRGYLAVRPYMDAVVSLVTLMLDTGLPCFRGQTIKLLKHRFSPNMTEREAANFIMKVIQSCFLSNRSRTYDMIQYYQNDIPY
Outline: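 Biochemical LanthaScreen enzymatic lipid kinase assay run as an outsourced profiling service. Inhibitor at 10 concentrations, three-fold serial dilutions starting from 1 μM. ATP at the apparent ATP Km for the assay. IC50 derived from the dose-response.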

[9] = Cmax in C57BL/6 mouse at 1 mg/kg, iv; assay type: ADME, organism-based; set-up: dose 1 mg/kg, route intravenous; settings: in vivo
[10] = Volume of distribution at steady state in C57BL/6 mouse at 1 mg/kg, iv; assay type: ADME, organism-based; set-up: dose 1 mg/kg, route intravenous; settings: in vivo, read-out: Vdss
[11] = AUC in C57BL/6 mouse at 1 mg/kg, iv; assay type: ADME, organism-based; set-up: dose 1 mg/kg, route intravenous; settings: plasma
[12] = Mean retention time in C57BL/6 mouse at 1 mg/kg, iv; assay type: ADME, organism-based; set-up: dose 1 mg/kg, route intravenous; settings: in vivo
[13] = Cmax in C57BL/6 mouse at 10 mg/kg, po; assay type: ADME, organism-based; set-up: dose 10 mg/kg, route oral; settings: in vivo
[14] = Tmax in C57BL/6 mouse at 10 mg/kg, po; assay type: ADME, organism-based; set-up: dose 10 mg/kg, route oral; settings: in vivo
[15] = AUC in C57BL/6 mouse at 10 mg/kg, po; assay type: ADME, organism-based; set-up: dose 10 mg/kg, route oral; settings: plasma
Mus musculus [16] = assay: In vivo inhibition of mTOR complex 2 in C57BL/6 mouse assessed as reduction of Akt1 phosphorylation at S473 at 20 mg/kg, ip after 2 to 3 hrs by Western blotting
[17] = target: Serine/threonine-protein kinase mTOR (Homo sapiens, UniProt P42345)
[18] = target: Phosphatidylinositol 4,5-bisphosphate 3-kinase catalytic subunit alpha isoform (Homo sapiens, UniProt P42336, S473D); assay: Inhibition of PI3Kalpha in human PC3 cells expressing Akt1 S473D mutant assessed as phosphorylation of Akt Thr308 by immunoblotting; assay type: cell-based, PC-3
Chain of Phosphatidylinositol 4,5-bisphosphate 3-kinase catalytic subunit alpha isoform (P42336 whole entry, looked up, stated change not applied, canonical isoform): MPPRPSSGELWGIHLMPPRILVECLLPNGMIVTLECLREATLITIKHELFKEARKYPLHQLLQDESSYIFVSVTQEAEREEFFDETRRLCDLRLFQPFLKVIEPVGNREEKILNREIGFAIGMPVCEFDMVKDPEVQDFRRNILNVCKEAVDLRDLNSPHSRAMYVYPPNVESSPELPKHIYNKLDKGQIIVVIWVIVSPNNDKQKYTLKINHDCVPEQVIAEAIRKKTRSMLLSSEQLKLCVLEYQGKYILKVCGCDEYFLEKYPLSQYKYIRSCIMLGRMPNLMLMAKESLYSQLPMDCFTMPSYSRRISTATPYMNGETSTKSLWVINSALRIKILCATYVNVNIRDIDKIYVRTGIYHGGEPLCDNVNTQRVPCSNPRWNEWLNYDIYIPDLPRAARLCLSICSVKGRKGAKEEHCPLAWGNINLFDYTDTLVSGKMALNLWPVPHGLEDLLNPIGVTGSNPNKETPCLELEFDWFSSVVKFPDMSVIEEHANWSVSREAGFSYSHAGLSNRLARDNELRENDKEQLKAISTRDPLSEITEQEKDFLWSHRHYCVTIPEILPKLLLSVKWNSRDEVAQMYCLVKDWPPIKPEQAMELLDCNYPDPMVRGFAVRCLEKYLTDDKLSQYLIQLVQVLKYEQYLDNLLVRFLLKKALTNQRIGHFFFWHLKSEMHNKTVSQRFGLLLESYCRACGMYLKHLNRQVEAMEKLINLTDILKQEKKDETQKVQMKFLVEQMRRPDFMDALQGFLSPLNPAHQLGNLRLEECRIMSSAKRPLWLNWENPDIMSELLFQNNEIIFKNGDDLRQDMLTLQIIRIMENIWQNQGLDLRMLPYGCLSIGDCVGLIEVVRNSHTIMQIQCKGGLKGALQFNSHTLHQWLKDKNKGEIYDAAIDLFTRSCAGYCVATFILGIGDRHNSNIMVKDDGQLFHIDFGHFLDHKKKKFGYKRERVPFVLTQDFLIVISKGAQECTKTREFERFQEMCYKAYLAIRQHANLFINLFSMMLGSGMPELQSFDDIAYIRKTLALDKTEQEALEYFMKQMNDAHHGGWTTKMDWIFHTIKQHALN

SMILES: CCC(=O)N1CCN(c2ccc(N3C(=O)OCc4cnc5ccc(-c6cnc7ccccc7c6)cc5c43)cc2C(F)(F)F)CC1
IC50 [1]: > 300 nM

SMILES: CCC(=O)N1CCN(c2ccc(N3C(=O)NCc4cnc5ccc(-c6cnc7ccccc7c6)cc5c43)cc2C(F)(F)F)CC1
IC50 [1]: > 300 nM

SMILES: CCC(=O)N1CCN(c2ccc(-n3c(=O)ccc4cnc5ccc(-c6cnc7ccccc7c6)cc5c43)cc2C(F)(F)F)CC1 [TORIN1]
MRT [2]: 90.6 min
Cmax [3]: 5120 ng/mL
Tmax [4]: 4.8 min
AUC [5]: 5720 ng·h/mL
inhibition (Mus musculus [6]): Active
inhibition (Mus musculus [7]): Active
IC50 [8]: > 10000 nM
Cmax [9]: 2760 ng/mL
Vd [10]: 0.59 L/kg
AUC [11]: 720 ng·h/mL
MRT [12]: 25.8 min
Cmax [13]: 223 ng/mL
Tmax [14]: 15 min
AUC [15]: 396 ng·h/mL
inhibition (Mus musculus [16]): Active

SMILES: CCC(=O)N1CCN(c2ccc(-n3c(=O)n(C)c(=O)c4cnc5ccc(-c6cnc7ccccc7c6)cc5c43)cc2C(F)(F)F)CC1
IC50 [1]: 300 nM

SMILES: CN(C)CCC(=O)N1CCN(c2ccc(Nc3ccnc4ccc(-c5cnc6ccccc6c5)cc34)cc2C(F)(F)F)CC1
IC50 [1]: > 300 nM
IC50 [18]: > 300 nM

SMILES: CCC(=O)N1CCN(c2ccc(-n3c(=O)cc(C)c4cnc5ccc(-c6cnc7ccccc7c6)cc5c43)cc2C(F)(F)F)CC1
IC50 [1]: > 300 nM

SMILES: O=C(O)N1CCN(c2ccc(Nc3ccnc4ccc(-c5cnc6ccccc6c5)cc34)cc2C(F)(F)F)CC1
IC50 [1]: > 300 nM
IC50 [18]: > 300 nM

The next lines start with the values.

IC50 [1]: 5 nM
SMILES: O=C(CN1CCOCC1)N1CCC(c2ccc(-n3c(=O)ccc4cnc5ccc(-c6cnc7ccccc7c6)cc5c43)cc2C(F)(F)F)CC1

IC50 [1]: 100 nM
SMILES: CCC(=O)N1CCN(c2ccc(-n3c(=O)c(C)cc4cnc5ccc(-c6cnc7ccccc7c6)cc5c43)cc2C(F)(F)F)CC1

IC50 [17]: 5.4 nM
IC50 [1]: 3 nM
IC50 [18]: > 300 nM
SMILES: CC(=O)N1CCN(c2ccc(-n3c(=O)ccc4cnc5ccc(-c6cnc7ccccc7c6)cc5c43)cc2C(F)(F)F)CC1

IC50 [1]: 30 nM
SMILES: CCC(=O)N1CC=C(c2ccc(-n3c(=O)ccc4cnc5ccc(-c6cnc7ccccc7c6)cc5c43)cc2C(F)(F)F)CC1
